Compound activity: PubChem BioAssay, Broad Institute
An excerpt weighted towards active compounds, which were near 2.2% of everything screened.
CAL PDZ FP-1 = CAL PDZ (human) peptide binding inhibition | Q9HD26 | purified CAL PDZ, TMR-peptide fluorescence polarization, 1 h | inhibition, % at 24.9 µM | hit rate 0.92% among 300,000;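 active means mean inhibition of at least 30% with at least half of replicates also reaching 30%; inconclusive means no clear call, values can overlap the other calls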;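 further: 0% = DMSO neutral control and 100% = excess unlabeled competitor peptide PRC23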
dFosB act = activators of mouse delta FosB homodimer | P13346 | purified delta FosB, TAMRA-CDK5 oligo fluorescence polarization; percent of positive-control signal above neutral wells | activation, % at 25 µM | hit rate 0.99% among 340,000 | AID 493131;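 active means mean activation above about 17%, with every replicate also reaching it, limit read from the data, passing the limit was not always enough; inconclusive means only one of the two conditions met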
CDK5 p35 inh = inhibitors of human CDK5/p35 kinase. inhibition, % at 10 µM. Recombinant CDK5/p35, ADP-Glo luminescence, 60 min. AID 488839. hit rate 0.01% among 330,000. Q00535+Q15078;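 active means highest replicate inhibition of at least 50% and at least 75% of replicates reaching 50%; inconclusive means only one of the two criteria met; inactive means both criteria failed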;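 further: plate controls were DMSO neutral control for no effect and GW8510 at 10 µM for full effect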
CAL PDZ FP-2 = blocks peptide binding to human CAL PDZ domain; inhibition, % at 20 µM; purified CAL PDZ, TMR-peptide fluorescence polarization, 1 h; AID 504414; Q9HD26; hit rate 0.02% among 330,000;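 active means highest replicate inhibition of at least 40%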;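 further: plate controls were DMSO neutral control wells for no effect and unlabeled competitor peptide control wells for full effect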
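System: purified tagged CAL PDZ domain construct (CerCALP). Schedule: 1 h incubation at room temperature before polarization reading. Medium: 25 mM sodium phosphate pH 7.4, 150 mM NaCl, TCEP, IgG, Thesit. Read-out: percent inhibition from loss of millipolarization. Measured by: FP readout, S and P plane fluorescence. Probe or stimulus: fluorescent TMR peptide probe.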
Rtt109 HAT inh = C. albicans Rtt109 histone acetyltransferase inhibition. hit rate 0.16% among 330,000. inhibition, % at 34.9 µM. purified Rtt109/Vps75, ThioGlo CoA-SH fluorescence, 4 h. AID 540336;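 active means inhibition of at least 50% in every replicate; inconclusive means best replicate reaches 50% inhibition but some replicates fall short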
Target sequence (Q5AAJ8 whole entry, looked up): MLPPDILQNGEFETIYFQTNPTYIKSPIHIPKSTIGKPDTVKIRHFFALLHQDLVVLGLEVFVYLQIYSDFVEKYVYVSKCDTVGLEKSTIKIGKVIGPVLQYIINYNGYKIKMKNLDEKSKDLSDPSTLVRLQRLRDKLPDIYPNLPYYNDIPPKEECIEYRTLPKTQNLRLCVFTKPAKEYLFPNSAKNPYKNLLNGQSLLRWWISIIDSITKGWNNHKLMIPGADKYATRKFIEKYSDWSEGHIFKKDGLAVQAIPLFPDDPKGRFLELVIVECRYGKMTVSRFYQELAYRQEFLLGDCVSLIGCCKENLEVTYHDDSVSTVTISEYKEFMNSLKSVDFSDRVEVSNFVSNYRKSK
DYRK1A inh = blocks rat Dyrk1A kinase activity; Q63470; ADP-Glo luminescence, NFATc1 peptide; inhibition, % at 12.5 µM; hit rate 0.43% among 310,000; AID 504441; in the data active means inhibition above about 50%;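 further: plate controls were vehicle with enzyme for no effect and no enzyme for full effect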
Numbers without * were called inactive; ? = inconclusive; . = no result given.

SMILES	CAL PDZ FP-1	dFosB act	CDK5 p35 inh	CAL PDZ FP-2	Rtt109 HAT inh	DYRK1A inh
Cc1ccccc1CNC(=O)c1ccc2ccccc2n1	76*	-5	2	-1	-11	19
COc1ccc(CNCC(O)(c2ccc(Cl)cc2)c2ccc(Cl)cc2)cc1OC	-4	15	-2	0	-4	1
c1ccc(CNc2c3ccccc3nc3ccccc23)cc1	-8	38*	0	-4	-19	4
Cc1cccc(NC(=O)COc2coc(CN3CCN(c4ccccc4)CC3)cc2=O)c1	-7	-7	-1	-2	2	7
CCOC(=O)c1c(NC(N)=O)sc(C)c1C	.	-1	1	-1	-20	26
COc1ccc(Cl)cc1NC(=O)c1cccc(NC(=O)CCC(=O)O)c1	-8	-11	0	-1	6	-3
CC(=O)Nc1ccc(C(=O)N/N=C/c2cc(Br)cc(Br)c2O)cc1	-5	97*	0	-1	5	1
Nn1c(SCC(=O)Nc2ccc3c(c2)OCCO3)nnc(CCC(=O)O)c1=O	83*	3	1	1	12	-5
CCCC(=Nc1ccc(N)cc1)C1=C(O)C(C(=O)OC)C(C)(C)CC1=O (stereo not given)	.	-13	1	-2	-25	6
Cc1ccc(NC(=O)/C(C#N)=C/c2cn(CC(=O)NCc3ccco3)c3ccccc23)cc1C	-8	60*	-1	.	-3	1
O=C(COC(=O)Cc1ccccc1[N+](=O)[O-])Nc1nnc(-c2ccccc2)o1	-4	-9	1	-3	56*	8
C=CCNc1nnc(SC2CC(=O)N(c3ccc(OC)cc3)C2=O)s1 (stereo not given)	.	-5	0	-2	126*	7
Cc1ccc(C(=O)NCC(=O)NC2CCCCCC2)cc1	12	-2	0	0	61*	9
COc1ccc(NC(=O)O/N=C/c2ccccc2)cc1	-2	16*	0	-1	-7	-2
C[C@]12C=CC(=O)C=C1CCC1C2CC[C@@]2(C)C1CCC21OCCO1 (stereo not given in full)	102*	-4	0	-1	-6	1
CCOc1ccccc1NC(=O)C1C2CCC(O2)C1C(=O)O (stereo not given)	.	-4	0	1	3	15
Nc1nc(NCC2CCCO2)nc(Nc2cccc(F)c2)c1[N+](=O)[O-] (stereo not given)	79*	10	2	0	-19	2
CCCCn1c(N)c(N(CC(C)C)C(=O)C2CCN(S(=O)(=O)c3ccc(C)cc3)CC2)c(=O)[nH]c1=O	.	56*	0	-1	3	2
Cc1ccc(CN(C(=O)c2ccccc2C)C2CCS(=O)(=O)C2)o1 (stereo not given)	-2	5	0	0	72*	0
CCC(C(=O)Nc1ccccc1)c1ccccc1 (stereo not given)	-1	-6	0	0	1	-11
CCCCN(C(=O)CSCC(=O)Nc1ccc(OC)cc1)c1c(N)n(CC(C)C)c(=O)[nH]c1=O	-3	-10	1	-1	30	0
O=C(COC(=O)c1cn(-c2ccccc2)nc1-c1ccccc1)Nc1ncc(Cl)cc1Cl	77*	-6	-4	0	2	-2
O=C(Nc1cc(Cl)cc(Cl)c1)N1CCCN(Cc2ccccc2)CC1	37*	-3	0	-1	7	8
CCOC(=O)C(/C=N/c1cc(C)nn1-c1ccccc1)=C(\C)O	61*	-12	-2	-2	-15	4
Cc1ccc2c(COC(=O)C3CC(=O)N(c4ccc5c(c4)OCCO5)C3)cc(=O)oc2c1 (stereo not given)	8	-5	0	-1	-3	4
SMILES	CAL PDZ FP-1	dFosB act	CDK5 p35 inh	CAL PDZ FP-2	Rtt109 HAT inh	DYRK1A inh
CC(=O)N1c2ccc(S(=O)(=O)N3CCC(C(=O)Nc4ccccn4)CC3)cc2CC1C (stereo not given)	-2	-3	-2	-4	-25	-3
Cc1ccc(C(C)C)c(OC/C(O)=C(\C#N)c2nc3ccccc3[nH]2)c1	63*	1	1	0	-7	-4
COc1ccc(/C=N/Nc2ccc(C(=O)O)cc2)c(OC)c1OC	3	4	0	0	1	4
Cc1cccc(-n2c(SCC(=O)N3CCN(c4ccccn4)CC3)nnc2N2CCOCC2)c1	.	-14	0	-1	-4	1
CN(C)C(=O)c1ccc(NC(=O)c2ccccc2SCC(=O)N2CCCC2)cc1	-2	5	-1	0	-4	.
O=C(/C=C/c1cccc([N+](=O)[O-])c1)NCc1ccccc1	1	-4	-1	-2	0	8
